Data published in ChEMBL document CHEMBL1134553 (J Med Chem, 2001).

biological target: T1, Sodium-dependent serotonin transporter (Homo sapiens, UniProt P31645); test: Inhibition of [3H]-citalopram binding to the serotonin transporter in rhesus (Macaca mulatta) or cynomolgus monkey (Macaca fascicularis) caudate-putamen.; type: tissue-based, Cercopithecidae; details: not given
Procedure, shortened: (§1)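 Caudate-putamen membranes homogenised in ice-cold 50 mM Tris·HCl (pH 7.4), spun at 38000g for 20 min, washed twice. Assay at 4 mg original wet tissue/mL with 1 nM [3H]citalopram in 50 mM Tris·HCl pH 7.4 plus 100 mM NaCl. Incubated 2 h at 0-4 °C, then filtered on polyethyleneimine-soaked GF/B and counted by scintillation. Nonspecific binding defined with 10 µM fluoxetine. IC50 by EBDA; triplicates, 2-3 brains.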

T1 sequence (P31645 whole entry): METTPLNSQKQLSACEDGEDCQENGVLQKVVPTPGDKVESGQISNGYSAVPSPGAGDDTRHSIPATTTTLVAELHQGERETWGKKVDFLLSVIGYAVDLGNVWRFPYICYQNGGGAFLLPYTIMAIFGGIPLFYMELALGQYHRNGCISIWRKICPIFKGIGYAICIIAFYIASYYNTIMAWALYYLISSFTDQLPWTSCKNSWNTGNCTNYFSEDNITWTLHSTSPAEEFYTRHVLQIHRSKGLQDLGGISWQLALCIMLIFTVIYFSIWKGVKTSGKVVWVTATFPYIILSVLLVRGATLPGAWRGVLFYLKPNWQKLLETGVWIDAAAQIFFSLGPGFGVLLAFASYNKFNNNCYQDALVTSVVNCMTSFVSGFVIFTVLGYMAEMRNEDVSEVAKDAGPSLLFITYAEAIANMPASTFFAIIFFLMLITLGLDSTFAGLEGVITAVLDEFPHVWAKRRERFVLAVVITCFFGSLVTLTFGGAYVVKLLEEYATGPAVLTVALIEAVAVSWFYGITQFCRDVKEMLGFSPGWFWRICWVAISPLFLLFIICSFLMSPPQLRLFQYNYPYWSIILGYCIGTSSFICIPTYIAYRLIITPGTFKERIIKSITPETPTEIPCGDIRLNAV

| Structure (SMILES) | IC50 |
| --- | --- |
| COC(=O)[C@@H]1C2CC[C@H](C[C@@H]1c1ccccc1)N2C.Cl | Not Active |

biological target: T1, Sodium-dependent serotonin transporter; test: Inhibition of [3H]citalopram binding to the serotonin transporter in rhesus (Macaca mulatta) or cynomolgus monkey (Macaca fascicularis) caudate-putamen.; type: tissue-based, Cercopithecidae; details: target entry is the homologue from another species; procedure, shortened: as §1

| Structure (SMILES) | IC50 |
| --- | --- |
| COC(=O)C1C(c2ccccc2)CC2C[C@@H](O)C1N2C (stereo in doubt; 15d) [listing 1 of 2 here] | > 10000 nM |
| COC(=O)C1C(c2ccc(F)cc2)CC2[C@@H](O)CC1N2C (stereo in doubt; 17c) [listing 1 of 2 here] | 5820 nM |
| COC(=O)C1C(c2ccc3ccccc3c2)CC2C[C@@H](O)C1N2C (stereo in doubt; 18b) [listing 1 of 2 here] | 94 nM |
| COC(=O)C1C(c2ccc(Cl)c(Cl)c2)C[C@H]2C[C@@H](O)C1N2C (some centres not stated) | 15 nM |
| COC(=O)[C@H]1[C@@H](c2ccc(F)cc2)C[C@H]2CC[C@H]1N2C (stereo in doubt; 16c) | 1130 nM |
| COC(=O)[C@@H]1C(c2ccc(Cl)c(Cl)c2)C[C@H]2C[C@@H](O)C1N2C (some centres not stated) | 1220 nM |
| COC(=O)C1=C(c2ccc3ccccc3c2)CC2C[C@@H](O)C1N2C (some centres not stated) | 677 nM |
| COC(=O)C1C(c2ccc3ccccc3c2)CC2[C@@H](O)CC1N2C (stereo in doubt; 17b) [listing 1 of 2 here] | 180 nM |
| COC(=O)C1C(c2ccc3ccccc3c2)CC2[C@@H](O)CC1N2C (stereo in doubt; 14b) [listing 1 of 2 here] | 34.2 nM |
| COC(=O)[C@H]1C(c2ccc(Cl)c(Cl)c2)CC2C[C@@H](O)[C@H]1N2C (stereo in doubt; (1R)-18a) [listing 1 of 2 here] | 5300 nM |
| COC(=O)C1C(c2ccccc2)CC2[C@@H](O)CC1N2C (stereo in doubt; 34) | > 20000 nM |
| COC(=O)[C@H]1C2C(=O)CC(C[C@H]1c1ccc(Cl)c(Cl)c1)N2C (some centres not stated) | 7040 nM |
| COC(=O)C1C(c2ccccc2)CC2C[C@@H](O)C1N2C (stereo in doubt; 18d) [listing 1 of 2 here] | > 100000 nM |
| COC(=O)C1=C(c2ccc(Cl)c(Cl)c2)C[C@H]2C[C@@H](O)C1N2C | 5370 nM |
| COC(=O)C1=C(c2ccc(Cl)c(Cl)c2)CC2[C@@H](O)CC1N2C (some centres not stated) | 3320 nM |
| COC(=O)C1C(c2ccc(Cl)c(Cl)c2)CC2[C@@H](O)CC1N2C (stereo in doubt; 14a) [listing 1 of 2 here] | 166 nM |
| COC(=O)C1C(c2ccc(Cl)c(Cl)c2)CC2C[C@@H](O)C1N2C (stereo in doubt; 15a) [listing 1 of 2 here] | 27.7 nM |
| COC(=O)C1C(OC(c2ccc(F)cc2)c2ccc(F)cc2)CC2C[C@@H](O)C1N2C (some centres not stated) | 9560 nM |
| COC(=O)C1=C(c2ccc(F)cc2)CC2[C@@H](O)CC1N2C (some centres not stated) | > 20000 nM |
| COC(=O)C1=C(c2ccc(Cl)c(Cl)c2)CC2C[C@@H](O)C1N2C (some centres not stated) | > 6000 nM |

| Structure (SMILES) | IC50 |
| --- | --- |
| COC(=O)C1C(OC(c2ccc(F)cc2)c2ccc(F)cc2)CC2[C@@H](O)CC1N2C (some centres not stated) | 4850 nM |
| COC(=O)C1=C(c2ccccc2)CC2[C@@H](O)CC1N2C (some centres not stated) | > 100000 nM |
| COC(=O)C1=C(c2ccc3ccccc3c2)CC2[C@@H](O)CC1N2C (some centres not stated) | 260 nM |
| COC(=O)C1C(c2ccc(Cl)c(Cl)c2)CC2[C@H](O)CC1N2C (some centres not stated) | 10700 nM |
| COC(=O)C1C(c2ccccc2)CC2[C@@H](O)CC1N2C (stereo in doubt; 14d) [listing 1 of 2 here] | 88000 nM |
| COC(=O)C1C(c2ccc3ccccc3c2)CC2C[C@@H](O)C1N2C (stereo in doubt; 15b) [listing 1 of 2 here] | 5.57 nM |
| COC(=O)C1C(c2ccc(F)cc2)CC2[C@@H](O)CC1N2C (stereo in doubt; 14c) [listing 1 of 2 here] | > 20000 nM |
| COC(=O)C1=C(c2ccccc2)CC2CCC1N2C (configuration not stated) | 28600 nM |
| COC(=O)C1C(c2ccc(F)cc2)CC2C[C@@H](O)C1N2C (stereo in doubt; 15c) [listing 1 of 2 here] | > 10000 nM |
| COC(=O)C1C(c2ccc(F)cc2)CC2C[C@@H](O)C1N2C (stereo in doubt; 18c) [listing 1 of 2 here] | > 20000 nM |
| COC(=O)C1C(c2ccc(Cl)c(Cl)c2)CC2[C@@H](O)CC1N2C (stereo in doubt; 17a) [listing 1 of 2 here] | 1450 nM |
| COC(=O)C1=C(c2ccc(F)cc2)CC2C[C@@H](O)C1N2C (some centres not stated) | > 10000 nM |
| COC(=O)C1C(c2ccc(Cl)c(Cl)c2)CC2C[C@H](O)C1N2C (some centres not stated) | 991 nM |
| COC(=O)C1C(c2ccc(Cl)c(Cl)c2)CC2C[C@@H](O)C1N2C (stereo in doubt; 18a) [listing 1 of 2 here] | 1390 nM |
| COC(=O)C1C(c2ccccc2)CC2[C@@H](O)CC1N2C (stereo in doubt; 17d) [listing 1 of 2 here] | > 10000 nM |
| COC(=O)C1=C(c2ccccc2)CC2C[C@@H](O)C1N2C (some centres not stated) | > 10000 nM |
| COC(=O)C1C(c2ccc(Cl)c(Cl)c2)CC2C[C@@H](O)C1N2C (stereo in doubt; 33) | 533 nM |
| COC(=O)[C@H]1C(c2ccc(Cl)c(Cl)c2)CC2C[C@@H](O)[C@H]1N2C (stereo in doubt; (1R)-15a) [listing 1 of 2 here] | 139 nM |
| COC(=O)C1=C(c2ccc(Cl)c(Cl)c2)CC2C[C@H](O)[C@H]1N2C | 1590 nM |

biological target: Monoamine transporters; serotonin & dopamine (Homo sapiens) (UniProt P31645+Q01959); test: SERT/DAT ratio of the compound; type: protein assay; details: not given
Sequence (P31645 whole entry, looked up): as the sequence (P31645 whole entry) above
Sequence (Q01959 whole entry, looked up): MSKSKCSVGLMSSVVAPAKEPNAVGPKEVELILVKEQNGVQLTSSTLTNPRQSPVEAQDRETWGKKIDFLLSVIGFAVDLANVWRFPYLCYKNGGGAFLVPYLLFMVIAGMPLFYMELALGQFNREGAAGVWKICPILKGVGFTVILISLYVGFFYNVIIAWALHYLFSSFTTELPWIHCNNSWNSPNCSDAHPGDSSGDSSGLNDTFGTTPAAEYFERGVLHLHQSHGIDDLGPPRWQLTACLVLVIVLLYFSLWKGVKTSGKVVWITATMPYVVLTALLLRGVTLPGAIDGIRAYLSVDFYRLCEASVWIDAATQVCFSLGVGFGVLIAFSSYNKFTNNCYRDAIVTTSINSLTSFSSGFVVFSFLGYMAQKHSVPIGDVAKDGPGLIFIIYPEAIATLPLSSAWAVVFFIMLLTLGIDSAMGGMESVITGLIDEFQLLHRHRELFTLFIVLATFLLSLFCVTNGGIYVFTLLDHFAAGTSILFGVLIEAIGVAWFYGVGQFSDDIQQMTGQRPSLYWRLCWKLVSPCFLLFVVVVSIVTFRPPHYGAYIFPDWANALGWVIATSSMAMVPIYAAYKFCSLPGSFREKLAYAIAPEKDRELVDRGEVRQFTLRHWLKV

| Structure (SMILES) | Ratio |
| --- | --- |
| COC(=O)[C@H]1C(c2ccc(Cl)c(Cl)c2)CC2C[C@@H](O)[C@H]1N2C (stereo in doubt; (1R)-18a) [listing 2 of 2 here] | 11 |
| COC(=O)C1C(c2ccc3ccccc3c2)CC2CCC1N2C (stereo in doubt; 16b) | 10 |
| COC(=O)C1C(c2ccc(F)cc2)CC2[C@@H](O)CC1N2C (stereo in doubt; 17c) [listing 2 of 2 here] | 8 |
| COC(=O)C1C(c2ccc(Cl)c(Cl)c2)C[C@H]2C[C@@H](O)C1N2C (some centres not stated) | 50 |
| COC(=O)[C@@H]1C(c2ccc(Cl)c(Cl)c2)C[C@H]2C[C@@H](O)C1N2C (some centres not stated) | 1610 |
| COC(=O)C1C(c2ccc(F)cc2)CC2C[C@@H](O)C1N2C (stereo in doubt; 15c) [listing 2 of 2 here] | > 80 |
| COC(=O)C1=C(c2ccc3ccccc3c2)CC2C[C@@H](O)C1N2C (some centres not stated) | 15 |
| COC(=O)C1C(c2ccc(Cl)c(Cl)c2)CC2[C@@H](O)CC1N2C (stereo in doubt; 17a) [listing 2 of 2 here] | 238 |
| COC(=O)C1C(c2ccc(Cl)c(Cl)c2)CC2CCC1N2C (stereo in doubt; 16a) | 73 |
| COC(=O)[C@H]1C(c2ccc(Cl)c(Cl)c2)CC2C[C@@H](O)[C@H]1N2C (stereo in doubt; (1R)-15a) [listing 2 of 2 here] | 0.05 |
| COC(=O)C1C(c2ccc(Cl)c(Cl)c2)CC2C[C@@H](O)C1N2C (stereo in doubt; 18a) [listing 2 of 2 here] | 1170 |
| COC(=O)C1C(c2ccc3ccccc3c2)CC2C[C@@H](O)C1N2C (stereo in doubt; 18b) [listing 2 of 2 here] | 34 |
| COC(=O)C1=C(c2ccc(Cl)c(Cl)c2)CC2[C@@H](O)CC1N2C (some centres not stated) | 60 |
| COC(=O)C1=C(c2ccc3ccccc3c2)CC2CCC1N2C (configuration not stated) | 37 |
| COC(=O)C1=C(c2ccc(F)cc2)CC2[C@@H](O)CC1N2C (some centres not stated) | 1 |
| COC(=O)C1=C(c2ccc(Cl)c(Cl)c2)CC2C[C@@H](O)C1N2C (some centres not stated) | > 300 |
| COC(=O)C1=C(c2ccc(F)cc2)CC2CCC1N2C (configuration not stated) | 20 |
| COC(=O)C1C(c2ccc(Cl)c(Cl)c2)CC2CCC1N2C (stereo in doubt; 13a) | 2 |
| COC(=O)C1C(c2ccc3ccccc3c2)CC2[C@@H](O)CC1N2C (stereo in doubt; 14b) [listing 2 of 2 here] | 4 |

| Structure (SMILES) | Ratio |
| --- | --- |
| COC(=O)C1C(c2ccccc2)CC2C[C@@H](O)C1N2C (stereo in doubt; 15d) [listing 2 of 2 here] | > 43 |
| COC(=O)C1C(c2ccccc2)CC2[C@@H](O)CC1N2C (stereo in doubt; 14d) [listing 2 of 2 here] | 14 |
| COC(=O)C1C(c2ccc(Cl)c(Cl)c2)CC2[C@@H](O)CC1N2C (stereo in doubt; 14a) [listing 2 of 2 here] | 55 |
| COC(=O)C1=C(c2ccccc2)CC2[C@@H](O)CC1N2C (some centres not stated) | 1 |
| COC(=O)C1C(c2ccc3ccccc3c2)CC2[C@@H](O)CC1N2C (stereo in doubt; 17b) [listing 2 of 2 here] | 6 |
| COC(=O)C1=C(c2ccc3ccccc3c2)CC2[C@@H](O)CC1N2C (some centres not stated) | 1 |
| COC(=O)C1=C(c2ccccc2)CC2CCC1N2C (configuration not stated) | 11 |
| COC(=O)C1C(c2ccccc2)CC2C[C@@H](O)C1N2C (stereo in doubt; 18d) [listing 2 of 2 here] | > 190 |
| COC(=O)C1C(c2ccc(F)cc2)CC2C[C@@H](O)C1N2C (stereo in doubt; 18c) [listing 2 of 2 here] | > 120 |
| COC(=O)C1C(c2ccc(Cl)c(Cl)c2)CC2C[C@@H](O)C1N2C (stereo in doubt; 15a) [listing 2 of 2 here] | 20 |
| COC(=O)C1C(c2ccc3ccccc3c2)CC2CCC1N2C (stereo in doubt; 13b) | 5 |
| COC(=O)C1=C(c2ccc(F)cc2)CC2C[C@@H](O)C1N2C (some centres not stated) | 1 |
| COC(=O)C1C(c2ccc(F)cc2)CC2[C@@H](O)CC1N2C (stereo in doubt; 14c) [listing 2 of 2 here] | > 42 |
| COC(=O)C1=C(c2ccc(Cl)c(Cl)c2)CC2CCC1N2C (configuration not stated) | 747 |
| COC(=O)C1=C(c2ccccc2)CC2C[C@@H](O)C1N2C (some centres not stated) | 1 |
| COC(=O)C1C(c2ccc3ccccc3c2)CC2C[C@@H](O)C1N2C (stereo in doubt; 15b) [listing 2 of 2 here] | 4 |
| COC(=O)C1C(c2ccccc2)CC2[C@@H](O)CC1N2C (stereo in doubt; 17d) [listing 2 of 2 here] | > 3 |
| COC(=O)C1=C(c2ccc(Cl)c(Cl)c2)CC2C[C@H](O)[C@H]1N2C | 6 |
